High-throughput results (PubChem BioAssay)
Rows were chosen to be rich in hits. Some 2.3% of all compounds tested hit in one or more screens of this group.
LMPTP block: LMPTP (human) inhibition | P24666 | recombinant LMPTP-A, OMFP fluorogenic substrate, fluorescence intensity | inhibition, % at 20 µM | actives 0.22% (n = 360,000);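 active means compounds that cut the enzyme signal by at least half of the control window in the single-dose screen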
Target sequence (P24666 whole entry, looked up): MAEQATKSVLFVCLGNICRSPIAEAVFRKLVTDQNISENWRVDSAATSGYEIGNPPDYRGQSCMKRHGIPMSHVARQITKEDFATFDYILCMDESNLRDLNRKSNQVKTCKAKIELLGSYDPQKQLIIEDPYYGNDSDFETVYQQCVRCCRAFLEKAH
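Test system – LMPTP-A enzyme · Amount – LMPTP-A at 0.625 nM final in the reaction · Buffer or medium – Bis-Tris pH 6.0, DTT, detergent · Reagent – OMFP 400 µM · Doses – single 20 µM dose · Schedule – reaction 50 min, room temperature, dark · Detection – fluorescence intensity of OMFP turnover product · Evaluation – percent inhibition versus substrate-only and uninhibited controls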
SUMO1-SIM PPI: alters human SUMO1 binding to SIM partners; actives 0.33% (n = 360,000); P63165; inhibition, % at 20 µM; SUMO1 binding to a labelled peptide, TR-FRET, 1 h; AID 602429; in the data active means inhibition above about 37%
Target sequence (P63165 whole entry, looked up): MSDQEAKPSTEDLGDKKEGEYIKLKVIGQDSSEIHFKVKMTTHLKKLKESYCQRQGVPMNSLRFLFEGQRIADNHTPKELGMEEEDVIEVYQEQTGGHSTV
Scp-1 inhibitor: inhibitors of human Scp-1 phosphatase; Q9GZU7; Recombinant Scp1, phosphopeptide, malachite green phosphate absorbance; inhibition, % at 20 µM; actives 0.88% (n = 340,000); AID 493091;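 active means inhibition above about 50% at 20 µM, limit read from the data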
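Material: truncated SCP-1 phosphatase (76-261aa) / Buffer or medium: 50 mM Tris acetate pH 5.5, 0.005% Tween-20, 10 mM MgCl2 / Compound dosing: one concentration, 20 µM, with 1.0% DMSO / Incubation: 45 min room-temperature reaction, 5 min colour, 30 min stabiliser / Detection: colorimetric free-phosphate detection, absorbance 630 nm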
Rpn11 inh: inhibitors of human proteasome Rpn11; actives 0.59% (n = 360,000); AID 588493; inhibition, % at 20 µM; human 26S proteasome, Ub4-pepOG fluorescence polarization; 20S core pre-blocked with epoxomicin; O00487;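 active means inhibition at 20 µM, scaled to each plate's controls, above about 33%, limit read from the data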
Target sequence (O00487 whole entry, looked up): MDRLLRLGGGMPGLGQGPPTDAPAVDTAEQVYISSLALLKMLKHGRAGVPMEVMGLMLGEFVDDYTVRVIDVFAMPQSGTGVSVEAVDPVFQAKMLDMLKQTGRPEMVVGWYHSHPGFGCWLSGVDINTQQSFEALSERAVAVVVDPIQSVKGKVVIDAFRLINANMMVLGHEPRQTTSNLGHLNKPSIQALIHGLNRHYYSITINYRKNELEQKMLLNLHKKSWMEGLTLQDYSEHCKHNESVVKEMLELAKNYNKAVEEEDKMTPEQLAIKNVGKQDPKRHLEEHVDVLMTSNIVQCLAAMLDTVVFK
DNMT1 inh: DNMT1 (human) enzyme inhibition. P26358. DNMT1 molecular beacon, Hinp1I cleavage, fluorescence. inhibition (reported as % activation of signal), % at 10 µM. actives 0.83% (n = 360,000). AID 588458; in the data active means inhibition above about 50%
STEP inh: inhibitors of human striatal-enriched phosphatase STEP; recombinant STEP, OMFP fluorogenic substrate, fluorescence; inhibition, % at 20 µM; actives 0.25% (n = 360,000); AID 588621;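 active means inhibition at 20 µM, scaled per plate between control wells, above about 37%, limit read from the data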
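Material: STEP (striatal-enriched tyrosine phosphatase) enzyme, cell-free; Compound dosing: 20 µM single dose in 1% DMSO; Technique: fluorescence read at 480 nm ex / 540 nm em; Times: reaction 20 min, ambient temperature; Medium: 50 mM Bis-Tris pH 6.0 with 2.5 mM DTT and 0.005% Tween 20; Also added: OMFP at 25 µM.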
Rpn11 inh conf: confirmation of human proteasome Rpn11 inhibitors | purified human 26S proteasome, Ub4-pepOG fluorescence polarization; proteasome pretreated with epoxomicin | actives 29% (n = 1,900) | shares compounds with Rpn11 inh | inhibition, % at 20 µM
MMP-2 counter: MMP-2 (human) inhibition counter-screen; shares compounds with Rpn11 inh; recombinant MMP-2, FRET peptide cleavage fluorescence; inhibition, % at 20 µM; actives 4% (n = 1,900); AID 602330;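 further: human MMP-2 activated beforehand with APMA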
Thrombin FP: blocks bovine thrombin, flagging nonselective RPN11 hits; shares compounds with Rpn11 inh; bovine thrombin cleavage of Ub4-pepOG, fluorescence polarization; inhibition, % at 20 µM; actives 13% (n = 1,900);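 active means mean inhibition at least 40% at 20 µM, or signal 3 deviations below plate average, so some actives read negative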
Each line names hits and unclear results; the compound was inactive in the other large screens (follow-up assays come after a bar, where shown). Unless noted, no stated cut-off is given here; in the data, active means inhibition above about 40%; inactive means the rest.

O=C(Oc1ccc(Oc2ccccc2)cc1)N1CCC(O)CC1	none
COc1ccc(/C=C2\SC(=S)N(CCC(=O)Nc3ccccc3C(=O)O)C2=O)cc1	none
CN1C=CC=C/C1=C1/N=C(c2ccccc2)OC1=O	none
O=C(Nc1nnc(Cc2c[nH]c3ccccc23)s1)c1ccc(Cl)cc1Cl	Rpn11 inh 42 | Rpn11 inh conf inactive | MMP-2 counter inactive | Thrombin FP inactive
CCOc1ccc2nc(NC(=O)Cn3[nH]c(=O)c4ccccc4c3=O)sc2c1	Rpn11 inh 68 | Rpn11 inh conf 56 | MMP-2 counter inactive | Thrombin FP inactive
COc1ccc(OC)c(S(=O)(=O)N2CCCC(C(=O)N3CCCCCC3)C2)c1 (centres undefined)	none
CCN1/C(=C/c2ccc3cc(C)ccc3[n+]2CC)Sc2cc(C)c(C)cc21	LMPTP block 65, Rpn11 inh 89 | Rpn11 inh conf 75 | MMP-2 counter inactive | Thrombin FP 146
Cc1ccc(S(=O)(=O)NN2C(=O)/C(=C/c3cccc(F)c3)SC2=S)cc1	none
CN(C)c1ccc(C=c2c3cc(O)ccc3n3c2cc(-c2ccccc2)[n+]3C)cc1	LMPTP block 94, SUMO1-SIM PPI 69, Rpn11 inh 168 | Rpn11 inh conf 177 | MMP-2 counter 109 | Thrombin FP 155
COc1ccccc1N1C(=O)S/C(=C\c2ccc(C)s2)C1=O	Rpn11 inh 96 | Rpn11 inh conf 57 | MMP-2 counter inactive | Thrombin FP inactive
O=[N+]([O-])c1ccc(C=NNc2ccccc2)cc1	Rpn11 inh 55 | Rpn11 inh conf inactive | MMP-2 counter inactive | Thrombin FP inactive
COc1ccc(NC(=O)CC(=O)Nc2ccc(OC)cc2OC)c(OC)c1	Rpn11 inh 129 | Rpn11 inh conf inactive | MMP-2 counter inactive | Thrombin FP inactive
Cc1ccc(-c2cc(C(=O)N/N=C/c3ccccc3)n[nH]2)o1	none
Cc1c(Cc2ccccc2)sc(NC(=O)/C=C/c2cccc3ccccc23)c1C(N)=O	Rpn11 inh 38 | Rpn11 inh conf inactive | MMP-2 counter inactive | Thrombin FP inactive
Cc1ccc2[nH]c(=O)c(CN(CCc3ccccc3)C(c3nnnn3Cc3ccco3)C(C)C)cc2c1 (centres undefined)	Rpn11 inh 57 | Rpn11 inh conf inactive | MMP-2 counter inactive | Thrombin FP inactive
O=C1CC2(CCN(C(=O)c3ccc(F)cc3)CC2)Oc2ccccc21	none
CC(=O)N(CCCN1CCOCC1)Cc1ccncc1	Rpn11 inh 40 | Rpn11 inh conf inactive | MMP-2 counter inactive | Thrombin FP inactive
COc1cc(/C=C2\SC(=S)N(NS(=O)(=O)c3ccc(C)cc3)C2=O)ccc1O	Rpn11 inh 99 | Rpn11 inh conf 83 | MMP-2 counter inactive | Thrombin FP 90
COc1ccc(-[n+]2c(C)cc(/C=C3\Sc4ccccc4N3C)cc2C)cc1	Rpn11 inh 83 (no result: Scp-1 inhibitor) | Rpn11 inh conf 50 | MMP-2 counter inactive | Thrombin FP inactive
CSc1nc2ccc3nc(NC(=O)c4cccs4)sc3c2s1	SUMO1-SIM PPI 44, Rpn11 inh 47 | Rpn11 inh conf inactive | MMP-2 counter inactive | Thrombin FP inactive
COc1ccc(/C=C\c2nc(O)c([N+](=O)[O-])c(=O)[nH]2)cc1O	none
Cc1ccc(NC(=O)CSc2nc(=O)n(CCN(C)C)c3c2CCCC3)cc1Cl	none
COc1ccc(/C=C2\SC(=S)N(CCCC(=O)Nc3ccc(C(=O)O)cc3)C2=O)cc1OC	Rpn11 inh 56 | Rpn11 inh conf 67 | MMP-2 counter inactive | Thrombin FP 52
COc1ccc(/C=C2/SC(=S)N(CCCC(=O)Nc3ccc(O)cc3)C2=O)cc1OC	Rpn11 inh 45 | Rpn11 inh conf 61 | MMP-2 counter inactive | Thrombin FP 42
CO[C@@]1(NC(=O)C2SC(=C(C(N)=O)C(=O)O)S2)C(=O)N2C(C(=O)O)=C(CSc3nnnn3C)CS[C@@H]21 (some centres undefined)	none
O=C(N/N=C/c1ccc(F)cc1)c1ccc(Br)cc1	none
COc1ccc(OC)c(N=C(C)C2=C(O)COC2=O)c1	Rpn11 inh 108 | Rpn11 inh conf inactive | MMP-2 counter inactive | Thrombin FP inactive
Cc1ccc2oc(=O)c(/C=C(\O)c3ccco3)nc2c1	Rpn11 inh 66 | Rpn11 inh conf 70 | MMP-2 counter inactive | Thrombin FP inactive
COc1ccc(N2CCc3c(C)nc4c(OC)cccc4c32)cc1	Rpn11 inh 43 | Rpn11 inh conf inactive | MMP-2 counter inactive | Thrombin FP inactive
OC[C@@H]1CN(Cc2cccc(C(F)(F)F)c2)C[C@H](n2cnc3c(NCc4ccco4)ncnc32)O1	none (no result: Scp-1 inhibitor)
CC(=O)COC(=O)C1=NN(c2ccccc2)C(=O)CC1	none
N#CC1=C(N)Oc2cc(O)c(C=Nc3ccccc3)cc2C1c1ccccc1 (centres undefined)	none
COc1ccc(C(C)NC(=O)Cc2cccs2)cc1OC (centres undefined)	none
O=C(CN1CCCCC1)Nc1cccc([N+](=O)[O-])c1	none
O=C(c1cc(-n2cnnc2)ccc1Cl)N1CCN(c2nc(-c3ccccc3)cs2)CC1	none
CN(C)CCNC(=O)C1(O)c2cc(Br)ccc2NC(=O)N1c1ccc(Cl)cc1 (centres undefined)	none
Cc1ccc(NS(=O)(=O)c2ccc(C)c(C(=O)NCC(c3ccccc3)N(C)C)c2)cc1 (centres undefined)	none
Cc1nc2ccc(NC(=O)[C@@H](NC(=O)c3c(F)cccc3F)C(C)C)cc2s1	Rpn11 inh 50 | Rpn11 inh conf 58 | MMP-2 counter inactive | Thrombin FP 70
COC(=O)c1ccc(C23CC4(C2)[C@H](CN(Cc2cccnc2)[C@@H]4c2ccccc2)C3c2ccccc2)cc1 (some centres undefined)	Rpn11 inh 44 | Rpn11 inh conf inactive | MMP-2 counter inactive | Thrombin FP inactive
COc1ccc(/C=C/C(=O)Nc2cc(=O)n(C)c(=O)n2C)cc1	none
